# The source made the active and inactive calls. The calls are words filed in the database; no cut-off is given here.
# Legend:
# [1] = (§1) Inhibition of IL-1beta-induced PGE2 production in human HCA-7 cells at 1 uM after 72 hrs by EIA; format: functional; settings: HCA-7, 72 h
# How it was run: (§2)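 Screen of HCA-7 cells at 1 μM compound (DMSO) with 10 ng/ml IL-1β in serum-free medium for 72 h, after overnight DMEM/10% FBS culture and 18 h serum starvation. Supernatant PGE2 quantified by EIA, expressed as % reduction of PGE2 level ± SD, n = 3.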
# [2] = target: T1, Prostaglandin G/H synthase 2 (Homo sapiens, UniProt P35354); test: Inhibition of COX2 by fluorescence assay
# T1 sequence (P35354 whole entry): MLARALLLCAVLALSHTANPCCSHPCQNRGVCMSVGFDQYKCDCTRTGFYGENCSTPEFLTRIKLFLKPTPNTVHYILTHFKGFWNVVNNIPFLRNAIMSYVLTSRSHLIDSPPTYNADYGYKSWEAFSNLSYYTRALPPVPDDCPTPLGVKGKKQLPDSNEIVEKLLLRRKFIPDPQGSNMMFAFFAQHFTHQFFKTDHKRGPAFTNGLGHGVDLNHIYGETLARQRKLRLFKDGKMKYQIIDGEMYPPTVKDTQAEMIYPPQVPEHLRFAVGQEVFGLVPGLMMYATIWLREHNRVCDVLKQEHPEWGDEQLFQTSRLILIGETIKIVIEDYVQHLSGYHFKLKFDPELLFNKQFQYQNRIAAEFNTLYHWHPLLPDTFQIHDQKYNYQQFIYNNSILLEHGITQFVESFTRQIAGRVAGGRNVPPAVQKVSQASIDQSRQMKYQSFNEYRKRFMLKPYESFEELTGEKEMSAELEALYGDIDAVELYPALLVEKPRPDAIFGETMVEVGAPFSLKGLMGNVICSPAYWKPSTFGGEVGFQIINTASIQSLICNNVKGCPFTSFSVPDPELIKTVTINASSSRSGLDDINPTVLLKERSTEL
# [3] = Inhibition of IL-1beta-induced PGE2 production in human HCA-7 cells after 72 hrs by EIA; format: functional, cell-based; settings: HCA-7, 72 h
# How it was run: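 HCA-7 cells seeded and incubated overnight in DMEM/10% FBS, then serum-starved 18 h. Stimulated with 10 ng/ml IL-1β plus increasing compound concentrations (DMSO) in serum-free medium for 72 h. Supernatant PGE2 measured by EIA.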
# [4] = target: T2, Prostaglandin G/H synthase 2 (Homo sapiens) (UniProt P35354); settings: at 5 µM
# T2 sequence (whole entry): T1 sequence (P35354 whole entry)
# HCA-7 = test: as §1; format: functional; how it was run: as §2
# [5] = Antitumor activity against human HCA-7 cells xenografted in mouse at 200 mg/kg for 5 days relative to control; format: functional
# SW837 = test: Antitumor activity against human SW837 cells xenografted in mouse at 200 mg/kg for 5 days relative to control; format: functional
# A549 = test: Antitumor activity against human A549 cells xenografted in mouse at 100 mg/kg for 10 days relative to control; format: functional
Compound,inhibition at 1 µM [1] [%],IC50 [2] [nM],inhibition [4] [%],also measured
Fc1ccc(-c2csc(Nc3ccc(Oc4ccccc4)cc3)n2)cc1,87.9,> 5000,43.4,EC50 [3]: 120 nM
COc1ccc(-c2csc(Nc3ccc(Oc4ccccc4)cc3)n2)cc1,80.4,> 5000,40.8,EC50 [3]: 240 nM
COc1ccc(Nc2nc(-c3ccc(C)cc3)cs2)cc1,37.3,,,
c1ccc(Oc2ccc(Nc3nc(-c4ccc(C5CCCCC5)cc4)cs3)cc2)cc1,41.6,,,
CCc1sc(Nc2ccc(Oc3ccccc3)cc2)nc1C,87.1,> 5000,41.3,
CC(=O)c1sc(Nc2ccc3c(c2)OCO3)nc1C,25.3,,,
COc1ccc(-c2csc(Nc3ccc(C)cc3)n2)cc1,91.5,810,73.1,
N#Cc1ccc(Nc2nc(-c3ccccc3)c(C(=O)c3ccccc3)s2)cc1,,,,inhibition (HCA-7): inactive
COc1ccccc1-c1csc(Nc2ccc3c(c2)OCO3)n1,89,930,91.3,
CCc1sc(Nc2ccc(OC)cc2)nc1C,94.4,> 5000,49.3,EC50 [3]: 320 nM
c1ccc(Oc2ccc(Nc3nc(-c4ccc5ccccc5c4)cs3)cc2)cc1,53.5,,,
CN(c1ccc(O)cc1)c1nc(-c2ccc(Cl)cc2)cs1,85.8,1080,84.2,
COc1ccc(Nc2nc(-c3ccc(C)c(C)c3)cs2)cc1,73.9,1200,69.3,
COc1ccc(Nc2nc(-c3ccc(Cl)cc3)c(C)s2)cc1,89.3,> 5000,12,
c1ccc(-c2csc(Nc3ccc4c(c3)OCO4)n2)cc1,98.2,410,114,
Clc1ccc(-c2csc(Nc3cccc4ccccc34)n2)cc1,51.4,,,
COc1cccc(-c2csc(Nc3ccc(Oc4ccccc4)cc3)n2)c1,88.9,> 5000,40.3,EC50 [3]: 290 nM
O=C(c1ccccc1)c1sc(Nc2ccc(Oc3ccccc3)cc2)nc1-c1ccccc1,42,,,

Compound,inhibition at 1 µM [1] [%],IC50 [2] [nM],inhibition [4] [%],also measured
COc1ccccc1-c1csc(Nc2ccc(Oc3ccccc3)cc2)n1,82,> 5000,38.9,EC50 [3]: 180 nM
COc1ccc(Nc2nc(-c3ccc(OC)cc3)cs2)cc1,73.6,1370,66.8,
COc1cccc(-c2csc(Nc3ccc4c(c3)OCO4)n2)c1,94.4,920,86,
COc1ccc(Nc2nc(C)c(C(C)=O)s2)cc1,58.5,,,
Clc1ccc(-c2csc(Nc3ccc4c(c3)OCO4)n2)cc1,94.2,840,68.8,
Clc1ccc(-c2csc(Nc3ccccc3)n2)cc1,51,,,
Clc1ccc(-c2csc(Nc3ccc(Oc4ccccc4)cc3)n2)cc1,75.5,> 10000,32.1,EC50 [3]: 280 nM; T/C [5]: 61%; T/C (SW837): 40%; T/C (A549): 38%
COc1ccc(-c2csc(Nc3ccc4c(c3)OCO4)n2)cc1,96.2,910,94.4,
O=C(c1ccccc1)c1sc(Nc2ccc3c(c2)OCO3)nc1-c1ccccc1,,,,inhibition (HCA-7): inactive
c1ccc(Oc2ccc(Nc3nc(-c4ccccc4)cs3)cc2)cc1,79.6,> 5000,31,EC50 [3]: 330 nM
CC(=O)c1sc(Nc2ccc(C#N)cc2)nc1C,22.4,,,
Clc1ccccc1-c1csc(Nc2ccc3c(c2)OCO3)n1,85.9,910,84.8,
COc1ccc(Nc2nc(-c3ccccc3)c(C(=O)c3ccccc3)s2)cc1,,,,inhibition (HCA-7): inactive
CC(=O)c1sc(Nc2ccccc2)nc1C,29.9,,,
CC(=O)c1sc(Nc2ccc(Oc3ccccc3)cc2)nc1C,87.9,> 5000,28.9,
N#Cc1ccc(Nc2nc(-c3ccc(Cl)cc3)cs2)cc1,23.1,,,
Cc1nc(Nc2ccc(Oc3ccccc3)cc2)sc1C(C)O (stereo not given),80.4,> 5000,,EC50 [3]: 90 nM
COc1cccc(Nc2nc(-c3ccc(Cl)cc3)cs2)c1,78.3,1390,55.1,

# Source: ChEMBL document CHEMBL2021771, “Synthesis and biological activity of 2-aminothiazoles as novel inhibitors of PGE2 production in cells” (Bioorg Med Chem Lett, 2012)
